Columns and labels:
Plasma [1] = assay: fAUC (0-infinity) in immunocompetent SKH1 mouse plasma at 50 mg/kg, sc; assay type: ADME, organism-based; parameters: dose 50 mg/kg, route subcutaneous; details: in vivo
Outline: (§1)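 Female SKH1 hairless mice, immunocompetent or cyclophosphamide-neutropenic, infected s.c. with MRSA OC 8525 or P. aeruginosa OC 4354 on the Cytodex beads (left flank), sterile beads on the right. Single dose 24 h later: s.c. at the nape, or linezolid 50 mg/kg oral. Plasma and skin (DMSO homogenate) sampled over time, HPLC with diode array.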

[2] = fT>MIC in Pseudomonas aeruginosa OC 4351 infected sc dosed SKH1 mouse at 50 mg/kg, sc administered twice at 1 and 3 hrs after infection; assay type: functional; details: route subcutaneous
[3] = Protein binding in mouse plasma; assay type: ADME, cell-free; details: read-out: PPB (converted)
Staphylococcus aureus [4] = assay: Antimicrobial activity against methicillin-susceptible Staphylococcus aureus Smith OC 4172 infected immunocompetent SKH1 mouse assessed as lesion volume at 25 mg/kg/day, sc measured after 48 hrs postinfection (reference value: 1181 mm3); details: route subcutaneous
Staphylococcus aureus [5] = assay: Antimicrobial activity against methicillin-susceptible Staphylococcus aureus Smith OC 4172 infected immunocompetent SKH1 mouse assessed as lesion volume at 6.2 mg/kg/day, sc measured after 48 hrs postinfection (reference value: 1181 mm3); details: route subcutaneous
Pseudomonas aeruginosa [6] = assay: Antimicrobial activity against Pseudomonas aeruginosa OC 4354 infected in immunocompromized SKH1 mouse assessed as log change in bacterial colony forming unit at 1.6 mg/kg/day, sc; assay type: functional; details: route subcutaneous
Outline: (§2)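 Female SKH1 hairless mice made neutropenic with ip cyclophosphamide (150 mg/kg 5 days and 100 mg/kg 1 day before infection). 0.2 ml s.c. Cytodex bead (0.1% vol/vol) inoculum in BHI: OC 4351 left flank, OC 4354 right flank. Drug s.c. at 1, 3, 25, 27 h postinfection. Killed at 48 h; skin homogenised in saline, plated on TSA 18 h 37°C; Δlog CFU/g versus inoculum. 5 mice/dose, run twice.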

Pseudomonas aeruginosa [7] = assay: Antimicrobial activity against Pseudomonas aeruginosa OC 4354 assessed as inhibition of growth by broth microdilution method; assay type: functional
Staphylococcus aureus [8] = assay: Antimicrobial activity against methicillin-resistant Staphylococcus aureus OC 8525 infected immunocompetent SKH1 mouse assessed as lesion volume at 100 mg/kg/day, sc measured after 48 hrs postinfection (reference value: 1535 mm3); details: route subcutaneous
[9] = Tmax in immunocompetent SKH1 mouse plasma at 50 mg/kg, sc; assay type: ADME, organism-based; parameters: dose 50 mg/kg, route subcutaneous; outline: as §1
Staphylococcus aureus [10] = assay: Antimicrobial activity against methicillin-susceptible Staphylococcus aureus Smith OC 4172 infected immunocompetent SKH1 mouse assessed as lesion volume at 100 mg/kg/day, sc measured after 48 hrs postinfection (reference value: 1181 mm3); details: route subcutaneous
[11] = Half life in Pseudomonas aeruginosa infected immunocompromized SKH1 mouse skin at 50 mg/kg, sc
[12] = Tmax in immunocompetent SKH1 mouse skin at 50 mg/kg, sc; assay type: ADME, organism-based, Zone of skin; parameters: dose 50 mg/kg, route subcutaneous; outline: as §1
[13] = fT>MIC in Pseudomonas aeruginosa OC 4354 infected sc dosed SKH1 mouse administered in 24 hrs dosing interval; assay type: functional
Outline: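 Plasma levels came from female hairless SKH1 mice given single s.c. doses at the nape 24 h after flank s.c. infection with Cytodex beads. S. aureus work used immunocompetent mice. P. aeruginosa work used mice made neutropenic with cyclophosphamide i.p., 150 mg/kg at day −5 and 100 mg/kg at day −1. Drug assayed by HPLC with diode-array detection. Noncompartmental analysis.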

Pseudomonas aeruginosa [14] = assay: Antimicrobial activity against Pseudomonas aeruginosa OC 4351 infected in immunocompromized SKH1 mouse assessed as log change in bacterial colony forming unit at 100 mg/kg/day, sc; assay type: functional; details: route subcutaneous; outline: as §2
Staphylococcus aureus [15] = assay: Antimicrobial activity against methicillin-susceptible Staphylococcus aureus Smith OC 4172 infected in SKH1 mouse assessed as log change in bacterial colony forming unit per gram of skin tissue at 100 mg/kg/day, sc (reference value: 1.6 deltalog CFU); assay type: functional; details: route subcutaneous
[16] = Tmax in immunocompromized SKH1 mouse skin at 50 mg/kg, sc; assay type: ADME, organism-based, Zone of skin; parameters: dose 50 mg/kg, route subcutaneous; outline: as §1
Pseudomonas aeruginosa [17] = assay: Antimicrobial activity against Pseudomonas aeruginosa OC 4351 infected in immunocompromized SKH1 mouse assessed as lesion volume at 1.6 mg/kg/day, sc measured after 48 hrs postinfection (reference value: 2234 mm3); assay type: functional; details: route subcutaneous
[18] = Half life in immunocompromized SKH1 mouse plasma at 50 mg/kg, sc; assay type: ADME, organism-based; parameters: dose 50 mg/kg, route subcutaneous
Pseudomonas aeruginosa [19] = assay: Antimicrobial activity against Pseudomonas aeruginosa OC 4354 infected in immunocompromized SKH1 mouse assessed as lesion volume at 6.2 mg/kg/day, sc measured after 48 hrs postinfection (reference value: 2195 mm3); assay type: functional; details: route subcutaneous
Plasma [20] = assay: fCmax in immunocompetent SKH1 mouse plasma at 12.5 mg/kg, sc; assay type: ADME, organism-based; parameters: dose 12.5 mg/kg, route subcutaneous; details: in vivo; outline: as §1
[21] = fT>MIC in Staphylococcus aureus OC 8525 infected sc dosed SKH1 mouse at 50 mg/kg, sc administered twice at 1 and 3 hrs after infection; assay type: functional; details: route subcutaneous
Pseudomonas aeruginosa [22] = assay: Antimicrobial activity against Pseudomonas aeruginosa OC 4351 infected in immunocompromized SKH1 mouse assessed as lesion volume at 25 mg/kg/day, sc measured after 48 hrs postinfection (reference value: 2234 mm3); assay type: functional; details: route subcutaneous
[23] = fT>MIC in Staphylococcus aureus Smith OC 4172 infected sc dosed SKH1 mouse at 50 mg/kg, sc administered twice at 1 and 3 hrs after infection; assay type: functional; details: route subcutaneous
[24] = Tmax in immunocompromized SKH1 mouse plasma at 50 mg/kg, sc; assay type: ADME, organism-based; parameters: dose 50 mg/kg, route subcutaneous; outline: as §1
Staphylococcus aureus [25] = assay: Antimicrobial activity against methicillin-resistant Staphylococcus aureus OC 8525 infected in SKH1 mouse assessed as log change in bacterial colony forming unit per gram of skin tissue at 1.6 mg/kg/day, sc (reference value: 0.8 deltalog CFU); assay type: functional; details: route subcutaneous
Outline: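 Female hairless immunocompetent SKH1 mice were anaesthetised and injected s.c. with 0.2 ml Cytodex bead inoculum (0.1% vol/vol beads in BHI; 6.7–7.0 log10 CFU/mouse): MSSA OC 4172 in the left flank, MRSA OC 8525 in the right. Drug was given at 1, 3, 25 and 27 h post-infection. At 48 h, flank lesions were excised, weighed and homogenised in saline, then plated on TSA (18 h, 37°C). The value is Δlog CFU/g versus the inoculum, from 5 mice/dose, run twice and pooled.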

Staphylococcus aureus [26] = assay: Antimicrobial activity against methicillin-susceptible Staphylococcus aureus Smith OC 4172 infected in SKH1 mouse assessed as log change in bacterial colony forming unit per gram of skin tissue at 1.6 mg/kg/day, sc (reference value: 1.6 deltalog CFU); assay type: functional; details: route subcutaneous
Plasma [27] = assay: fAUC (0-infinity) in immunocompromized SKH1 mouse plasma at 50 mg/kg, sc; assay type: ADME, organism-based; parameters: dose 50 mg/kg, route subcutaneous; details: in vivo; outline: as §1
[28] = fT>MIC in Pseudomonas aeruginosa OC 4354 infected sc dosed SKH1 mouse at 50 mg/kg, sc administered twice at 1 and 3 hrs after infection; assay type: functional; details: route subcutaneous
Zone of skin = assay: fAUC (0-infinity) in Staphylococcus aureus infected immunocompromized SKH1 mouse skin at 50 mg/kg, sc; assay type: ADME, organism-based; parameters: dose 50 mg/kg, route subcutaneous; details: in vivo

Structure (SMILES): Nc1nc(/C(=N/O)C(=O)N[C@@H]2C(=O)N3C(C(=O)O)=C(/C=C4\CCN([C@@H]5CCNC5)C4=O)CS[C@H]23)ns1 [CEFTOBIPROLE]
- fAUC (Plasma [1]): 2336 µg·min/mL
- fT>MIC [2]: 2.2 h
- fraction unbound [3]: 0.84
- Activity (Staphylococcus aureus [4]): 640 mm3
- Activity (Staphylococcus aureus [5]): 885 mm3
- deltalog10CFU (Pseudomonas aeruginosa [6]): 1.7
- MIC (Pseudomonas aeruginosa [7]): 4 µg/mL
- Activity (Staphylococcus aureus [8]): 484 mm3
- Tmax [9]: 7.5 min
- Activity (Staphylococcus aureus [10]): 555 mm3
- half-life [11]: 76 min
- Tmax [12]: 15 min
- fT>MIC [13]: 9.1%
- deltalog10CFU (Pseudomonas aeruginosa [14]): -1.1
- deltalog10CFU (Staphylococcus aureus [15]): -1.7
- Tmax [16]: 15 min
- Activity (Pseudomonas aeruginosa [17]): 1593 mm3
- half-life [18]: 13 min
- Activity (Pseudomonas aeruginosa [19]): 1028 mm3
- fCmax (Plasma [20]): 17 µg/mL
- fT>MIC [21]: 3.3 h
- Activity (Pseudomonas aeruginosa [22]): 552 mm3
- fT>MIC [23]: >4 h
- Tmax [24]: 7.5 min
- deltalog10CFU (Staphylococcus aureus [25]): 0.3
- deltalog10CFU (Staphylococcus aureus [26]): -1
- fAUC (Plasma [27]): 2011 µg·min/mL
- fT>MIC [28]: 2.2 h
- fAUC (Zone of skin): 704 µg·min/mL
